In general, pKa refers to the pH at which an ionisable group is half protonated. The low end stands for a group that gives up its proton readily, the high end for a group that holds its proton tightly.

Data set [1] in a line: pKa value was determined. The data set is classed as physicochemical. The method, boiled down: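 Determined by autotitration with a pH meter and autoburette; mean of two or more independent measurements.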
Data set [2] has as its target T1, Muscarinic acetylcholine receptor (Rattus norvegicus) (UniProt P08482+P08483+P08485+P08911+P10980).
Data set [3] has as its target T1, Muscarinic acetylcholine receptor (Rattus norvegicus). This is another data set of the same source.
For data set [4] the target is unchanged. Briefly: Apparent binding affinity against rat cortical Muscarinic acetylcholine receptor by the displacement of [3H]N-methylscopolamine. The class given is protein assay. A digest of the protocol: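 Membranes from cortex of male Sprague-Dawley rats (250–300 g), resuspended in 20 mM HEPES Krebs' buffer pH 7.4. Displacement of 0.1 nM [3H]-N-methylscopolamine; 60 min incubation at 30 °C, ended by filtration. Apparent affinity constant corrected for radioligand occupancy, given in micromolar; geometric mean of at least three independent experiments on separate occasions.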
(Displacement assays read how much labelled ligand stays bound in the presence of the test substance.)

For data set [5] the target is unchanged. Nature of the data set: Apparent binding affinity against rat cortical Muscarinic acetylcholine receptor by the displacement of [3H]oxotremorine-M. The class given is protein assay. The method, boiled down: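 Rat brain membranes from male Sprague-Dawley rats (250–300 g), resuspended in 20 mM HEPES buffer pH 7.4. Displacement curves use 3.0 nM [3H]oxotremorine-M; incubation 40 min at 30 °C, stopped by filtration through polyethyleneimine-presoaked filters.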

A short description of data set [6]: Ratio of apparent binding affinities of NMS and Oxo-M.

The structures appear in SMILES notation.

`CN(C)c1noc(C2=CCCNC2)n1` showed a pKa in data set [1] of 8.58. For the same molecule, the K app in data set [2] came out at 3.5 µM; in data set [3] it was 0.082 µM.
The like results for `C=Cc1noc(C2=CCCNC2)n1` were, in that order, 8.23, 2.5 µM and 0.035 µM.
The like results for `Cc1noc(C2=CC(C)CNC2)n1` (stereo not given) were, in that order, 8.17, 2.7 µM and 0.037 µM.
As to `COC(=O)C1=CCCNC1`, the K app in data set [2] is 23 µM; in data set [3], 0.012 µM.
As for `Nc1noc(C2=CCCNC2)n1`, in data set [1], the pKa is 8.25.
As for `CCC1C=C(c2nc(C)no2)CNC1` (stereo not given), the values for the K app in data set [2] and in data set [3] were 25 µM and 0.97 µM, respectively.
Take `OCc1noc(C2=CCCNC2)n1`: the K app in data set [2] is 34 µM; in data set [3], 0.11 µM.
In data set [1], `Cc1noc(C2=CCC(C)NC2)n1` (stereo not given) gave a pKa of 8.2. Further, the K app was 16 µM in data set [4] and 0.12 µM in data set [5]. In addition, the Ratio in data set [6] came to 130.
As to `OCCc1noc(C2=CCCNC2)n1`, the K app is 13 µM in data set [2] and 0.23 µM in data set [3].
In the case of `FCCc1noc(C2=CCCNC2)n1`, the pKa in data set [1] was found to be 8.29. Further, the results for the K app in data set [2] and in data set [3] were 5.7 µM and 0.021 µM, respectively.
The like results for `Cc1noc(C2=CC(C)CN(C)C2)n1` (stereo not given) were, in that order, 7.34, 15 µM and 0.87 µM.
For the molecule `CCc1noc(C2=CCCNC2)n1`, the K app in data set [2] is 4.3 µM; in data set [3], 0.0074 µM.
As for `Cc1noc(C2=CCCNC2)n1`, the pKa in data set [1] came to 8.24. For the same molecule, the K app in data set [2] amounted to 2.3 µM; in data set [3], 0.0031 µM.
For the molecule `CN1CCC=C(c2nc(N(C)C)no2)C1`, the pKa in data set [1] amounted to 7.24. In addition, the K app stood at 2.5 µM in data set [2] and 0.12 µM in data set [3].
`Cc1noc(C2=CCC(C)N(C)C2)n1` (stereo not given) came in with a pKa in data set [1] of 7.35. The results for the K app in data set [2] and in data set [3] were 2.4 µM and 0.061 µM, respectively.
Turning to `Cc1noc(C2=CCCN(C)C2)n1`, the pKa in data set [1] stood at 7.16.
